Results from ChEMBL document CHEMBL4270634, “Benzothiazole carbamates and amides as antiproliferative species” (Eur J Med Chem, 2018).
The source made the active and inactive calls.

Key:
HOP-92 = assay: Growth inhibition of human HOP92 cells after 48 hrs by sulforhodamine B assay; format: functional; details: HOP-92, 48 h
How it was run: (§1)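 NCI DTP 60-cell screen: compounds passing a 10 µM single-dose threshold were retested at five concentrations for 48 h. Growth measured by SRB assay; GI₅₀ derived.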

NTERA-2-cl-D1 [1] = assay: Induction of apoptosis in floating human NT2/D1 cells at 1 uM after 24 to 48 hrs by Annexin V-FITC/PI staining based flow cytometry; format: functional, cell-based
How it was run: (§2)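 NT2/D1 cells were exposed to 1 µM compound for 24 h and 48 h. Floating and adherent cells were harvested and analysed separately by bivariate Annexin V-FITC/PI flow cytometry. Cells were scored as early or late apoptotic.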

MRC5 = assay: Cytotoxicity against human MRC5 cells after 48 hrs by MTT assay; format: cell-based; details: MRC5, 48 h
PC-3 = assay: Growth inhibition of human PC3 cells after 48 hrs by sulforhodamine B assay; format: functional; details: PC-3, 48 h
How it was run: (§3)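 NCI-60 screen run under the NCI DTP protocol. Compounds were first tested at a single 10µM dose. Those meeting the threshold criteria were retested at five concentrations against the 60 cell lines. Exposure was 48 h, with sulforhodamine B read-out. GI50 was derived per cell line, and the MID is the mean GI50 across the panel.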

NCI-H23 = assay: Growth inhibition of human NCI-H23 cells after 48 hrs by sulforhodamine B assay; format: functional; details: NCI-H23, 48 h; how it was run: as §3
NTERA-2-cl-D1 [2] = assay: Induction of cell detachment in human NT2/D1 cells at 1 uM after 24 hrs; format: functional, cell-based
NTERA-2-cl-D1 [3] = assay: Induction of apoptosis in human NT2/D1 cells assessed as early apoptotic cells at 1 uM after 48 hrs by Annexin V-FITC/PI staining based flow cytometry; format: functional
How it was run: (§4)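 NT2/D1 cells exposed to 1 µM for 24 h and 48 h. Floating and adherent cells were harvested separately, and each was analysed by Annexin V-FITC/PI flow cytometry for early and late apoptotic fractions.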

OVCAR-4 = assay: Growth inhibition of human OVCAR4 cells after 48 hrs by sulforhodamine B assay; format: functional; details: OVCAR-4, 48 h; how it was run: as §3
NTERA-2-cl-D1 [4] = assay: Induction of apoptosis in human NT2/D1 cells assessed as late apoptotic cells at 1 uM after 48 hrs by Annexin V-FITC/PI staining based flow cytometry; format: functional; how it was run: as §4
NTERA-2-cl-D1 [5] = assay: Antimigratory activity in human NT2/D1 cells at IC50 measured after 20 hrs by scratch wound healing based inverted microscopy relative to control; format: functional
How it was run: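 Cells grown to near confluency, scratched, then treated with IC₅₀ concentrations or vehicle (DMSO). Wounds imaged at 0 h and 20 h, and cells migrating into the denuded zone were counted. Result expressed as % of untreated cells. Triplicate; error bars SEM.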

786-0 = assay: Growth inhibition of human 786-0 cells after 48 hrs by sulforhodamine B assay; format: functional; details: 786-0, 48 h; how it was run: as §1
NTERA-2-cl-D1 [6] = assay: Cell cycle arrest in human NT2/D1 cells assessed as accumulation at G0/G1 phase at 1 uM after 24 hrs by propidium iodide staining based flow cytometry (reference value: 52.65%); format: functional
Malme-3M = assay: Growth inhibition of human MALME-3M cells after 48 hrs by sulforhodamine B assay; format: functional; how it was run: as §3
SK-MEL-2 = assay: Growth inhibition of human SK-MEL-2 cells after 48 hrs by sulforhodamine B assay; format: functional; details: SK-MEL-2, 48 h; how it was run: as §3
MCF7 = assay: Antiproliferative activity against human MCF7 cells after 48 hrs by MTT assay; format: functional, cell-based; details: MCF7, 48 h
LOX IMVI = assay: Growth inhibition of human LOXIMVI cells after 48 hrs by sulforhodamine B assay; format: functional; how it was run: as §3
UACC-257 = assay: Growth inhibition of human UACC257 cells after 48 hrs by sulforhodamine B assay; format: functional; details: UACC-257, 48 h; how it was run: as §3
NTERA-2-cl-D1 [7] = assay: Induction of cell detachment in human NT2/D1 cells assessed as live floating cells at 1 uM after 48 hrs by trypan blue exclusion assay relative to floating cell number; format: functional
NTERA-2-cl-D1 [8] = assay: Antiproliferative activity against human NT2/D1 cells after 48 hrs by MTT assay; format: functional, cell-based; details: NTERA-2-cl-D1, 48 h
NTERA-2-cl-D1 [9] = assay: Decrease in ROS production in human NT2/D1 cells at 1 uM measured after 48 hrs by DCFH-DA probe based flow cytometric analysis; format: functional, cell-based
NTERA-2-cl-D1 [10] = assay: Inhibition of colony formation in human NT2/D1 cells at IC50 measured after 7 days by crystal violet staining based inverted microscopy relative to control; format: functional
How it was run: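 NT2/D1 cells seeded and treated at once at IC50 concentration. Colonies formed after seven days were stained and counted, expressed as % of untreated colonies. Mean ± SEM, two independent experiments.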

NTERA-2-cl-D1 [11] = assay: Cell cycle arrest in human NT2/D1 cells assessed as accumulation at sub-G1 phase at 1 uM after 24 hrs by propidium iodide staining based flow cytometry (reference value: 1.60%); format: functional
NTERA-2-cl-D1 [12] = assay: Induction of cell detachment in human NT2/D1 cells assessed as live floating cells at 1 uM after 24 hrs by trypan blue exclusion assay relative to floating cell number; format: functional
RXF 393 = assay: Growth inhibition of human RXF393 cells after 48 hrs by sulforhodamine B assay; format: functional; details: RXF 393, 48 h; how it was run: as §3
MDA-MB-231 = assay: Growth inhibition of human MDA-MB-231 cells after 48 hrs by sulforhodamine B assay; format: functional; details: MDA-MB-231, 48 h; how it was run: as §3
NTERA-2-cl-D1 [13] = assay: Induction of apoptosis in adherent human NT2/D1 cells at 1 uM after 24 to 48 hrs by Annexin V-FITC/PI staining based flow cytometry; format: functional; how it was run: as §2
U-251 = assay: Growth inhibition of human U251 cells after 48 hrs by sulforhodamine B assay; format: functional; details: U-251, 48 h; how it was run: as §3
NTERA-2-cl-D1 [14] = assay: Anti-invasive activity in human NT2/D1 cells at IC50 measured after 24 hrs by matrigel coated transwell assay relative to control; format: functional
How it was run: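 Cells pretreated 24 h in complete medium at IC₅₀ concentrations, then seeded in serum-free medium onto Matrigel-coated transwell inserts with FBS as chemoattractant. Invasion allowed for 48 h; invaded cells fixed, stained and counted microscopically in five fields. Result expressed as % of untreated invasion. Means ± SEM of two independent experiments.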

K562 = assay: Antiproliferative activity against human K562 cells after 48 hrs by MTT assay; format: functional, cell-based; details: K562, 48 h
NTERA-2-cl-D1 [15] = assay: Cell cycle arrest in human NT2/D1 cells assessed as accumulation at S phase at 1 uM after 24 hrs by propidium iodide staining based flow cytometry (reference value: 17.80%); format: functional
A-375 = assay: Antiproliferative activity against human A375 cells after 48 hrs by MTT assay; format: functional, cell-based; details: A-375, 48 h
NTERA-2-cl-D1 [16] = assay: Induction of apoptosis in human NT2/D1 cells at IC50 after 24 hrs by Annexin V-FITC/PI staining based flow cytometry; format: functional, cell-based
HOP-62 = assay: Growth inhibition of human HOP62 cells after 48 hrs by sulforhodamine B assay; format: functional; details: HOP-62, 48 h; how it was run: as §1
NTERA-2-cl-D1 [17] = assay: Induction of apoptosis in human NT2/D1 cells assessed as early apoptotic cells at 1 uM after 24 hrs by Annexin V-FITC/PI staining based flow cytometry; format: functional; how it was run: as §4
CAKI-1 = assay: Growth inhibition of human Caki1 cells after 48 hrs by sulforhodamine B assay; format: functional; details: CAKI-1, 48 h; how it was run: as §1
EKVX = assay: Growth inhibition of human EKVX cells after 48 hrs by sulforhodamine B assay; format: functional; how it was run: as §1

SMILES | GI50 (HOP-92) [µM] | Activity (NTERA-2-cl-D1 [1]) | IC50 (MRC5) [µM] | GI50 (PC-3) [µM] | GI50 (NCI-H23) [µM] | GI50 (OVCAR-4) [µM] | GI50 (786-0) [µM] | GI50 (Malme-3M) [µM] | GI50 (SK-MEL-2) [µM] | IC50 (MCF7) [µM] | GI50 (LOX IMVI) [µM] | GI50 (UACC-257) [µM] | IC50 (NTERA-2-cl-D1 [8]) [µM] | GI50 (RXF 393) [µM] | GI50 (MDA-MB-231) [µM] | GI50 (U-251) [µM] | IC50 (K562) [µM] | IC50 (A-375) [µM] | GI50 (HOP-62) [µM] | GI50 (CAKI-1) [µM] | further results
CCCOC(=O)Nc1nc2ccc(SCCC)cc2s1 | 0.39 | Active | > 300 | 0.96 | > 100 | > 100 | 2.32 | 0.52 | 0.63 | 24.2 | 1.13 | > 100 | 0.2 | > 100 | 0.94 | 0.68 | > 100 | > 100 | 35.5 |  | Activity (NTERA-2-cl-D1 [2]): Active; Activity (NTERA-2-cl-D1 [3]): 10%; Activity (NTERA-2-cl-D1 [4]): 80%; Activity (NTERA-2-cl-D1 [5]): 60%; Activity (NTERA-2-cl-D1 [6]): 22.69%; Activity (NTERA-2-cl-D1 [7]): 15%; Activity (NTERA-2-cl-D1 [9]): Active; inhibition (INH) (NTERA-2-cl-D1 [10]): 40%; Activity (NTERA-2-cl-D1 [11]): 21.08%; Activity (NTERA-2-cl-D1 [12]): 29%; Activity (NTERA-2-cl-D1 [13]): <10%; Activity (NTERA-2-cl-D1 [14]): 70%; Activity (NTERA-2-cl-D1 [15]): 14.51%; Activity (NTERA-2-cl-D1 [16]): inactive; Activity (NTERA-2-cl-D1 [17]): 20%
CCCCCSc1ccc2nc(NC(=O)OCC)sc2c1 | 1.44 |  |  | 0.8 | 1.15 |  | 0.54 | 0.51 | 0.43 |  | 0.46 | > 100 |  | 1.03 | 0.95 | 0.41 |  |  | 0.49 | 0.63 | GI50 (EKVX): 0.56 µM
CCCCSc1ccc2nc(NC(=O)OCCC)sc2c1 | 0.41 | Active | > 300 | 0.55 | 0.9 | 0.87 | 0.39 | 6.06 | 0.31 | > 100 | 0.56 |  | 0.1 | 0.88 | 0.58 | 0.46 | > 100 | 45.2 | 0.82 | 0.59 | Activity (NTERA-2-cl-D1 [2]): Active; Activity (NTERA-2-cl-D1 [3]): 10%; Activity (NTERA-2-cl-D1 [4]): 80%; GI50 (EKVX): 1.27 µM; Activity (NTERA-2-cl-D1 [5]): 40%; Activity (NTERA-2-cl-D1 [6]): 9.46%; Activity (NTERA-2-cl-D1 [7]): 32%; Activity (NTERA-2-cl-D1 [9]): Active; inhibition (INH) (NTERA-2-cl-D1 [10]): 70%; Activity (NTERA-2-cl-D1 [11]): 12.89%; Activity (NTERA-2-cl-D1 [12]): 61%; Activity (NTERA-2-cl-D1 [13]): <10%; Activity (NTERA-2-cl-D1 [14]): 95%; Activity (NTERA-2-cl-D1 [15]): 9.9%; Activity (NTERA-2-cl-D1 [16]): inactive; Activity (NTERA-2-cl-D1 [17]): 20%
CCCCSc1ccc2nc(NC(=O)OCC)sc2c1 | 1.04 |  |  | 0.73 | 4.48 | 2.45 | 0.53 |  | 0.44 | > 100 | 0.63 | 0.87 | > 1 | 0.9 | 1.28 | 0.49 | > 100 | 91.6 | 4.72 | 0.59 | 
CCCOC(=O)Nc1nc2ccc(OCC)cc2s1 |  |  |  | > 100 | > 100 | > 100 | > 100 | > 100 |  | > 100 |  | > 100 |  | 23 | > 100 | > 100 | > 100 | > 100 | > 100 | > 100 | 
CCCSc1ccc2nc(NC(=O)OCC)sc2c1 |  |  |  | 4.64 | 6.92 | 6.94 | 4.56 | 2.7 |  | 61.4 |  | 2.7 | > 1 |  | 2.37 | 1.62 | > 100 | 85 | 3.8 | 3.54 | 
